Results reported in ChEMBL document CHEMBL5356938, “Enhancing allosteric inhibition of dihydrodipicolinate synthase through the design and synthesis of novel dimeric compounds” (RSC Med Chem, 2023).

Key:
[1] = Inhibition of Escherichia coli DHDPS using ASA as substrate assessed as NADPH oxidation to NADP+ preincubated with compound for 12 mins in the presence of NADPH followed by substrate addition by UV/Vis spectrophotometric analysis
How it was run: (§1)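 Coupled DHDPS–DHDPR assay with final 250 mM HEPES pH 8.0, 0.2 mM NADPH, 1 mM pyruvate, 0.125 mM ASA, 0.0009 mM E. coli DHDPR, 0.00008 mM DHDPS, 0.05% Tween 20 and varied inhibitor. Enzymes, pyruvate, buffer and NADPH were held at 30 °C for 12 min, then ASA was added. NADPH oxidation was followed at 340 nm and 30 °C. Initial rates came from the linear A340 slope, run in triplicate, and were used for IC50.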

[2] = target: T1, 4-hydroxy-tetrahydrodipicolinate synthase 1, chloroplastic (Arabidopsis thaliana, UniProt Q9LZX6); experiment: Inhibition of Arabidopsis thaliana DHDPS1; how it was run: as §1
T1 sequence (Q9LZX6 whole entry): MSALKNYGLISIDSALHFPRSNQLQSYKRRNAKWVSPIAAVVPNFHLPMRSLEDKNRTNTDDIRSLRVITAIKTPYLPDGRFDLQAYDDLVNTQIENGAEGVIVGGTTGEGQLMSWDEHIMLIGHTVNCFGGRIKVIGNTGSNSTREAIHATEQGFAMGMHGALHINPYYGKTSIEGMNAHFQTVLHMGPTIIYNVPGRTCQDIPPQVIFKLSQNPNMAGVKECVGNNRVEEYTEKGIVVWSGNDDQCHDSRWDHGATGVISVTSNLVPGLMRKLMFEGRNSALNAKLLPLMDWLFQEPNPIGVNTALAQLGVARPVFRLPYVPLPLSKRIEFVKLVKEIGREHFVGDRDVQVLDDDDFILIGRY

[3] = target: T2, 4-hydroxy-tetrahydrodipicolinate synthase 2, chloroplastic (Arabidopsis thaliana, UniProt Q9FVC8); experiment: Inhibition of Arabidopsis thaliana DHDPS2; how it was run: as §1
T2 sequence (Q9FVC8 whole entry): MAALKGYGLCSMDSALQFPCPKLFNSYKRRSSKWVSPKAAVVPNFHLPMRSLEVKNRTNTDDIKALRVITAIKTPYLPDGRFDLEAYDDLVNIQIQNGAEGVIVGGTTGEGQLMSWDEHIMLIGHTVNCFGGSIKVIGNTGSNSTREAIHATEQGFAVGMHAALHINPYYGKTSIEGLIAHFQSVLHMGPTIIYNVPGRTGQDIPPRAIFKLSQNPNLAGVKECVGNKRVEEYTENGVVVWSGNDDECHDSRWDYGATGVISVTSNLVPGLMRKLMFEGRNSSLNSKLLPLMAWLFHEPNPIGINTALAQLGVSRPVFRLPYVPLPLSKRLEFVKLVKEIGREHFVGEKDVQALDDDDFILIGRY

| IC50 [1] [µM] | IC50 [2] [µM] | IC50 [3] [µM] | SMILES |
| --- | --- | --- | --- |
| 40.6 | – | – | COc1ccc(/C=C2\SC(=O)N(C(CCCC(C(=O)O)N3C(=O)S/C(=C\c4ccc(OC)cc4)C3=O)C(=O)O)C2=O)cc1 (stereo unspecified) |
| 47 | 66.2 | 66 | COc1ccc(/C=C2\SC(=O)N(CC(=O)O)C2=O)cc1 |
| 30.4 | – | – | COc1ccc(/C=C2\SC(=O)N([C@H](C[C@H](C(=O)O)N3C(=O)S/C(=C\c4ccc(OC)cc4)C3=O)C(=O)O)C2=O)cc1 (racemic) |
| 9.95 | 35.6 | 33.9 | COc1ccc(/C=C2\SC(=O)N([C@H](C[C@@H](C(=O)O)N3C(=O)S/C(=C\c4ccc(OC)cc4)C3=O)C(=O)O)C2=O)cc1 |
| 42 | – | – | COc1ccc(/C=C2\SC(=O)N([C@H](CC[C@@H](C(=O)O)N3C(=O)S/C(=C\c4ccc(OC)cc4)C3=O)C(=O)O)C2=O)cc1 |
| 77.4 | – | – | CCOC(=O)C(Br)CCC(Br)C(=O)OCC (stereo unspecified) |
| 19.7 | – | – | COc1ccc(/C=C2\SC(=O)N([C@@H](CC[C@@H](C(=O)O)N3C(=O)S/C(=C\c4ccc(OC)cc4)C3=O)C(=O)O)C2=O)cc1 (racemic) |
